{"data": "Published values of several laboratories", "matrix": "plasma", "note": "Each line is one published result; the experiments were not run side by side."}
{"Structure (SMILES)": "N[C@@H](CC(=O)O)Cn1nnc(-c2ccc(Oc3ncc(Cl)cc3F)cc2)n1", "system": "male beagle dog", "conditions": "oral, 0.5 mg/kg", "quantity": "Cmax", "value": "5.7 ng/mL"}
{"Structure (SMILES)": "CC(=O)CC(=O)C1CC(C)C(=O)C1=O (stereo not drawn)", "system": "male Sprague-Dawley rat", "conditions": "oral, 100 mg/kg", "quantity": "Tmax", "value": "4.8 min"}
{"Structure (SMILES)": "CCNCCCn1c2c(c3cc(OC)c(OC)cc3c1=O)C(=O)c1cc3c(nc1-2)OCO3", "system": "male CD-1 mouse", "conditions": "intravenous, 1 mg/kg", "quantity": "clearance", "value": "107 mL/min/kg"}
{"Structure (SMILES)": "O=C(C=Cc1ccccc1)Nc1cc(-c2ccnc(N3CCC(O)CC3)c2)ccn1", "system": "female Sprague-Dawley rat", "conditions": "intravenous, 5 mg/kg", "quantity": "Tmax", "value": "4.98 min"}
{"Structure (SMILES)": "O=C1CCC(N2Cc3cc(NC(=O)c4cccc(F)c4)ccc3C2=O)C(=O)N1 (stereo not drawn)", "system": "female CD-1 mouse", "conditions": "intravenous, 3 mg/kg", "quantity": "clearance", "value": "24 mL/min/kg"}
{"Structure (SMILES)": "N#C[C@@]12C[C@@H]1[C@@H](n1cnc3c(N[C@@H](C4CCC4)C4CC4)nc(I)nc31)[C@H](O)[C@@H]2O", "system": "male Wistar rat", "conditions": "oral, 10 mg/kg", "quantity": "Tmax", "value": "120 min"}
{"Structure (SMILES)": "CCN1CCN(Cc2ccc(NC(=O)c3ccc(C)c(NC(=O)c4cncc(-c5cccs5)c4)c3)cc2C(F)(F)F)CC1", "system": "mouse", "conditions": "intraperitoneal, 20 mg/kg, single dose", "quantity": "CL/F", "value": "151 mL/min/kg"}
{"Structure (SMILES)": "Cc1cc2sc(N)nc2c2cccnc12", "system": "female BALB/c mouse", "conditions": "intraperitoneal, 30 mg/kg, single dose", "quantity": "CL/F", "value": "11 mL/min/kg"}
{"Structure (SMILES)": "CC1=NN(/C(=N/c2nnc(C)s2)Nc2ccc(C)c(C)c2)C(c2cc(F)c(F)c(F)c2)S1 (stereo not drawn)", "system": "male CD-1 mouse", "conditions": "intravenous, 1 mg/kg", "quantity": "clearance", "value": "121 mL/min/kg"}
{"Structure (SMILES)": "CC(=Nc1ccc(N=Cc2cnccn2)cc1)N(C)C", "system": "male Sprague-Dawley rat", "conditions": "oral, 200 mg/kg", "quantity": "Tmax", "value": "4.98 min"}
{"Structure (SMILES)": "COc1cc2c3c(n(CCCNCCO)c(=O)c2cc1OC)-c1nc2c(cc1C3=O)OCO2", "system": "male CD-1 mouse", "conditions": "intravenous, 1 mg/kg", "quantity": "clearance", "value": "107 mL/min/kg"}
{"Structure (SMILES)": "Cc1cc([C@@H](C)Nc2ccccc2C(=O)O)c2nc(N3CCC(F)(F)CC3)c(C#N)c(=O)n2c1", "system": "male beagle dog", "conditions": "intravenous, 2 mg/kg", "quantity": "clearance", "value": "64 mL/min/kg"}
{"Structure (SMILES)": "Cc1c(C(=O)O)ccc2c3n(nc12)[C@@H]1[C@H](C3)N(CC2CC2)[C@@]2(C(=O)Nc3cc(Cl)ccc32)[C@H]1c1cccc(Cl)c1F", "system": "male dog", "conditions": "oral, 2 mg/kg", "quantity": "Cmax", "value": "3.5 µM"}
{"Structure (SMILES)": "O=C1CCC(N2Cc3cc(Nc4noc5cc(F)ccc45)ccc3C2=O)C(=O)N1 (stereo not drawn)", "system": "female CD-1 mouse", "conditions": "intravenous, 3 mg/kg", "quantity": "clearance", "value": "55 mL/min/kg"}
{"Structure (SMILES)": "O=C1CC[C@H](N2Cc3cc(N4CCN(CC5CCN(c6ccc([C@@H]7c8ccc(O)cc8CC[C@@H]7c7ccccc7)cc6)CC5)CC4)ccc3C2=O)C(=O)N1", "system": "female Sprague-Dawley rat", "conditions": "oral, 20 mg/kg, fed", "quantity": "Tmax", "value": "320 min"}
